Measurements from PMC2229510 (The Journal of General Physiology, 2001).
Read-outs that look alike come from different tables or passages of the source.

Legend:
QQQQ receptor = QQQQ receptor (Salmonella typhimurium, UniProt P02941, E302Q/E491Q); assay: L-aspartate binding to QQQQ receptor; conditions: given binding constant for QQQQ receptor
[1] = target: aspartate receptor EQEE receptor–kinase signaling complex (Salmonella typhimurium, UniProt P02941, E302Q/Q295E/Q309E); assay: in vitro receptor-coupled kinase assay, attractant titration, EQEE receptor; type: biochemical, S. typhimurium
[2] = target: aspartate receptor EQQQ receptor–kinase signaling complex (Salmonella typhimurium, UniProt P02941, E302Q/E491Q/Q295E); assay: in vitro receptor-coupled kinase assay, attractant titration, EQQQ receptor; type: biochemical, S. typhimurium
[3] = target: aspartate receptor QQEQ receptor–kinase signaling complex (Salmonella typhimurium, UniProt P02941, E302Q/E491Q/Q309E); assay: in vitro receptor-coupled kinase assay, attractant titration, QQEQ receptor; type: biochemical, S. typhimurium
[4] = target: aspartate receptor QQQQ receptor–kinase signaling complex (Salmonella typhimurium, UniProt P02941, E302Q/E491Q); assay: in vitro receptor-coupled kinase assay, attractant titration, QQQQ receptor; type: biochemical, S. typhimurium
[5] = target: aspartate receptor QEEQ receptor–kinase signaling complex (Salmonella typhimurium, UniProt P02941, E491Q/Q309E); assay: in vitro receptor-coupled kinase assay, attractant titration, QEEQ receptor; type: biochemical, S. typhimurium
[6] = target: aspartate receptor QQQE receptor–kinase signaling complex (Salmonella typhimurium, UniProt P02941, E302Q); assay: in vitro receptor-coupled kinase assay, attractant titration, QQQE receptor; type: biochemical, S. typhimurium
[7] = target: aspartate receptor EEQE receptor–kinase signaling complex (Salmonella typhimurium, UniProt P02941, Q295E); assay: in vitro receptor-coupled kinase assay, attractant titration, EEQE receptor; type: biochemical, S. typhimurium
[8] = target: aspartate receptor QEQQ receptor–kinase signaling complex (Salmonella typhimurium, UniProt P02941, E491Q); assay: in vitro receptor-coupled kinase assay, attractant titration, QEQQ receptor; type: biochemical, S. typhimurium
[9] = target: aspartate receptor EQQE receptor–kinase signaling complex (Salmonella typhimurium, UniProt P02941, E302Q/Q295E); assay: in vitro receptor-coupled kinase assay, attractant titration, EQQE receptor; type: biochemical, S. typhimurium
[10] = target: aspartate receptor–kinase signaling complex (Salmonella enterica subsp. enterica serovar Typhimurium, UniProt P02941); type: biochemical, S. typhimurium; conditions: pure off-state, extrapolated from the correlation
[11] = target: aspartate receptor EEQQ receptor–kinase signaling complex (Salmonella typhimurium, UniProt P02941, E491Q/Q295E); assay: in vitro receptor-coupled kinase assay, attractant titration, EEQQ receptor; type: biochemical, S. typhimurium
[12] = target: aspartate receptor QQEE receptor–kinase signaling complex (Salmonella typhimurium, UniProt P02941, E302Q/Q309E); assay: in vitro receptor-coupled kinase assay, attractant titration, QQEE receptor; type: biochemical, S. typhimurium
[13] = target: aspartate receptor EEEQ receptor–kinase signaling complex (Salmonella typhimurium, UniProt P02941, E491Q/Q295E/Q309E); assay: in vitro receptor-coupled kinase assay, attractant titration, EEEQ receptor; type: biochemical, S. typhimurium
[14] = target: aspartate receptor QEQE (wild type) receptor–kinase signaling complex (Salmonella typhimurium, UniProt P02941); assay: in vitro receptor-coupled kinase assay, attractant titration, QEQE; type: biochemical, S. typhimurium
In short: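 Native E. coli membranes carrying the receptor (about 10% of total protein) were mixed with purified CheA, CheW and excess CheY to reconstitute the signaling complex, with receptor in the low micromolar range. Kinase activity was read as radiolabeled phospho-CheY at 10-s initial-rate points across α-methyl-aspartate concentrations, normalized to the no-attractant maximum, with three measurements per point. K1/2 and Hill coefficient came from a multisite Hill fit using free attractant concentration.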

[15] = target: aspartate receptor QEEE receptor–kinase signaling complex (Salmonella typhimurium, UniProt P02941, Q309E); assay: in vitro receptor-coupled kinase assay, attractant titration, QEEE receptor; type: biochemical, S. typhimurium
[16] = target: aspartate receptor EQEQ receptor–kinase signaling complex (Salmonella typhimurium, UniProt P02941, E302Q/E491Q/Q295E/Q309E); assay: in vitro receptor-coupled kinase assay, attractant titration, EQEQ receptor; type: biochemical, S. typhimurium

N[C@@H](CC(=O)O)C(=O)O [L-aspartate]
free energy driving force toward the off-state on binding (QQQQ receptor): exceeding 8 kcal mol^−1

CC(N)(CC(=O)O)C(=O)O (racemic) [α-methyl-aspartate, α-methyl-D,L-aspartate]
IC50 [1]: 16 ± 4 µM | Measured Hill coefficient ([1]; EQEE receptor, attractant titration, Hill fit): 1.6 ± 0.4 | IC50 [2]: 39 ± 4 µM | Measured Hill coefficient ([2]; EQQQ receptor, attractant titration, Hill fit): 2.0 ± 0.3 | IC50 [3]: 54 ± 6 µM | Measured Hill coefficient ([3]; QQEQ receptor, attractant titration, Hill fit): 2.0 ± 0.5 | IC50 [4]: 97 ± 4 µM | Measured Hill coefficient ([4]; QQQQ receptor, attractant titration, Hill fit): 2.2 ± 0.2 | IC50 [5]: 19 ± 2 µM | Measured Hill coefficient ([5]; QEEQ receptor, attractant titration, Hill fit): 2.4 ± 0.5 | IC50 [6]: 98 ± 4 µM | Measured Hill coefficient ([6]; QQQE receptor, attractant titration, Hill fit): 3.3 ± 0.4 | IC50 [7]: 23 ± 2 µM | Measured Hill coefficient ([7]; EEQE receptor, attractant titration, Hill fit): 1.8 ± 0.1 | IC50 [8]: 62 ± 3 µM | Measured Hill coefficient ([8]; QEQQ receptor, attractant titration, Hill fit): 2.2 ± 0.3 | IC50 [9]: 14 ± 2 µM | Measured Hill coefficient ([9]; EQQE receptor, attractant titration, Hill fit): 2.1 ± 0.3 | K1/2 of the off-state (inactivated conformation) [10]: micromolar to submicromolar range | K1/2 of the off-state (inactivated conformation) ([10]; listed as α-methyl aspartate): submicromolar to micromolar range | IC50 [11]: 19 ± 2 µM | Measured Hill coefficient ([11]; EEQQ receptor, attractant titration, Hill fit): 1.9 ± 0.2 | IC50 [12]: 31 ± 2 µM | Measured Hill coefficient ([12]; QQEE receptor, attractant titration, Hill fit): 2.2 ± 0.2 | IC50 [13]: 9 ± 3 µM | Measured Hill coefficient ([13]; EEEQ receptor, attractant titration, Hill fit): 1.1 ± 0.4 | IC50 [14]: 23 ± 4 µM | Measured Hill coefficient ([14]; QEQE (wild type) receptor, attractant titration, Hill fit): 1.8 ± 0.1 | IC50 [15]: 9 ± 1 µM | Measured Hill coefficient ([15]; QEEE receptor, attractant titration, Hill fit): 1.7 ± 0.1 | IC50 [16]: 14 ± 1 µM | Measured Hill coefficient ([16]; EQEQ receptor, attractant titration, Hill fit): 2.9 ± 0.3
